Apaf-1 act: activators of human Apaf-1 apoptosome. activity change, negative = activation, % at 20 µM. 330,000 compounds, 0.31% hits. Apaf-1 apoptosome caspase-3 activation, DEVD-Rh110 fluorescence; stronger effect = lower value;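 active = activity change at or below -40% at 20 µM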
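Schedule: 30 min preincubation, 50 min reaction, room temperature / System: biochemical Apaf-1 apoptosome reconstitution / Medium: 20 mM HEPES pH 7.5 with CHAPS, BSA / Evaluation: Caspase-3 cleavage activity downstream of Apaf-1 activation / Detection: Caspase-3-released Rh110 fluorescence, 540 nm emission, 480 nm excitation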
Rh110 act interf: interferes with Rh110 fluorescence, flagging false Apaf-1 activators | shares compounds with Apaf-1 act | Rh110 fluorescence interference, quenched caspase reaction, Ex480/Em540 | fluorescence interference (activity change), % at 20 µM, hits read low | 980 tested, under 10 active;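 active = mean activity change at or below -40% when tested at 20 µM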
Apaf-1 act conf2: confirmation of human Apaf-1 activators; shares compounds with Apaf-1 act; reconstituted apoptosome caspase-3 activity, DEVD-Rh110 fluorescence; stronger effect = lower value; activity change, negative = activation, % at 20 µM; 980 compounds, 5% hits;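 active = mean activity change at or below -40%, meaning activation of 40% or more, at 20 µM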
Active calls of the source: *. Only a sample is shown.

How did O=C(/C=C/c1cc[n+](CC(=O)c2ccc3cccc4c3c2CC4)cc1)c1ccc2cccc3c2c1CC3 do in these assays?
Apaf-1 act: 59

How did Cc1ccc(S(=O)(=O)Nc2ccc3c(c2)CC(=O)N([C@H](C)CO)C[C@@H](C)[C@H](CN(C)Cc2ccc(-c4ccccc4)cc2)O3)cc1 do in these assays?
Apaf-1 act: 41

Results for Cc1ccc(NC(=O)C(C)N2C(=O)C3C4CC(C(Br)C4Br)C3C2=O)cc1 (centres undefined) ?
Apaf-1 act: -419*; Rh110 act interf: 0; Apaf-1 act conf2: 4

What do the screens show for `CCCCC(CC)CN=C(N)NC(N)=NCCCCCCN=C(N)NC(N)=NCC(CC)CCCC` (centres undefined)?
Apaf-1 act: 94

Results for CCCCCCSc1cc(-c2nc3cnccn3c2NCCCC)ccc1OC ?
Apaf-1 act: 46

Results for COc1ccc(NC(=S)N2CCC(C(=O)c3ccc(C)cc3)CC2)cc1 ?
Apaf-1 act: -103*; Rh110 act interf: 7; Apaf-1 act conf2: 3

What do the screens show for `CCOC(=O)c1c(N)n(CCOC(=O)c2cccs2)c2nc3ccccc3nc12`?
Apaf-1 act: 95

What do the screens show for `Cc1cc(SCC(=O)OC(C)C(=O)N(C)c2ccccc2)nc2ccccc12` (centres undefined)?
Apaf-1 act: -324*; Rh110 act interf: -1; Apaf-1 act conf2: 8

How did COc1ccc(Cn2nc(-c3ccccc3)c(N3CCCCC3)cc2=O)cc1 do in these assays?
Apaf-1 act: 46

Results for COc1cc2c(cc1OC)C(c1ccc(-c3ccc(Cl)c(Cl)c3)o1)=NCC2 ?
Apaf-1 act: 41

Results for CCOc1ccc2nc(N(CCN(C)C)C(=O)c3ccc4c(c3)CCCC4)sc2c1 ?
Apaf-1 act: 55

Results for Nc1ccc2c(c1)C(=O)C(=O)c1ccccc1-2 ?
Apaf-1 act: 98

What do the screens show for `COCCN(CCOC)Cc1c(O)ccc2c3c(c(=O)oc12)CCC3`?
Apaf-1 act: -336*; Rh110 act interf: 3; Apaf-1 act conf2: 4

What do the screens show for `Cc1cnc(NC(=O)CSc2ncc(-c3ccccc3)n2Cc2ccco2)s1`?
Apaf-1 act: 42

How did CCC12CCCN3CCc4c(n(c5ccccc45)C(O)(C(=O)OC)C1)C32 (centres undefined) do in these assays?
Apaf-1 act: 41

Results for CC(=O)N1CCN(c2ccc(NCc3ccc(-c4cccc(Cl)c4)o3)cc2)CC1 ?
Apaf-1 act: 43

What do the screens show for `CCC(CO)Oc1cc(NCc2ccncc2)c2ncn(C(C)C)c2c1` (centres undefined)?
Apaf-1 act: 41

What do the screens show for `O=C1NC2=C(CCc3ccccc32)C(c2ccc(Br)cc2)N1` (centres undefined)?
Apaf-1 act: 69

How did Clc1ccc(/C=N/Nc2ncnc3ccccc23)cc1Cl do in these assays?
Apaf-1 act: 43

Results for COc1cccc2sc(N(CCN(C)C)C(=O)c3ccc4c(c3)CCCC4)nc12 ?
Apaf-1 act: 50

What do the screens show for `Cc1sc2ncnc(N3CCC(C(=O)N(C)CC(=O)Nc4ccccc4Cl)CC3)c2c1C`?
Apaf-1 act: 60

What do the screens show for `Cc1ccccc1NC(=S)N/N=C/c1ccc(O)cc1O`?
Apaf-1 act: -43*; Rh110 act interf: 8; Apaf-1 act conf2: -35

Results for COc1ccc(/C=N/NC(=O)CCn2cnc(-c3ccccc3)c2-c2ccccc2)cc1 ?
Apaf-1 act: 54

Results for Cc1ccc(N(C)S(=O)(=O)c2cccc(C(=O)Nc3ccc(C)cn3)c2)cc1 ?
Apaf-1 act: 45

How did COc1ccccc1CNS(=O)(=O)c1ccc(-c2cc(C)no2)cc1 do in these assays?
Apaf-1 act: 45

What do the screens show for `COc1ccccc1-c1sc2ccccc2c1-c1ccc(OCCN2CCCCC2)cc1`?
Apaf-1 act: 62

Results for Cc1[nH]n(-c2ccccc2)c(=O)c1C(c1ccc(C(=O)O)cc1)c1c(C)[nH]n(-c2ccccc2)c1=O ?
Apaf-1 act: 71

Results for Cc1ccc(N/N=C2\CC(=O)c3ccccc32)cc1Cl ?
Apaf-1 act: 76

Results for CCOC(=O)c1nn(-c2ccccc2C)c(=O)c2c(N)scc12 ?
Apaf-1 act: 47

What do the screens show for `O=c1[nH]c(C(F)(F)F)nc2ccccc12`?
Apaf-1 act: -112*; Rh110 act interf: 0; Apaf-1 act conf2: 12

Results for Cc1ccc(NC2=C(NC(=O)c3ccccc3)C(=O)c3ccccc3C2=O)cc1Cl ?
Apaf-1 act: 67

Results for CC(=O)C1=C(c2cccc([N+](=O)[O-])c2)N(C(C)=O)n2c(C)nnc2S1 ?
Apaf-1 act: 44

What do the screens show for `COc1ccc(C(CCN2CCCCC2)c2c(OC)cc(OC)c3c(-c4ccccc4)cc(=O)oc23)cc1` (centres undefined)?
Apaf-1 act: 55

How did COCCNC(=O)CN(c1cccc(OC)c1)S(=O)(=O)c1ccc(C)cc1 do in these assays?
Apaf-1 act: 57

Results for O=C1CC(c2ccccc2)n2ncnc2N1 (centres undefined) ?
Apaf-1 act: -347*; Rh110 act interf: 4; Apaf-1 act conf2: 11

How did CSc1cccc(NC(=O)c2cccc3cccnc23)c1 do in these assays?
Apaf-1 act: -73*; Rh110 act interf: 2; Apaf-1 act conf2: 13

How did CC(=O)c1ccc(NC(=O)c2noc(C(C)C)c2[N+](=O)[O-])cc1 do in these assays?
Apaf-1 act: -127*; Rh110 act interf: 5; Apaf-1 act conf2: -4

How did O=c1[nH]c(Nc2ccccc2)cc2cc(Br)ccc12 do in these assays?
Apaf-1 act: 98

Results for Cc1ccc(F)cc1NC(=S)NCCc1ccccc1 ?
Apaf-1 act: -523*; Rh110 act interf: -5; Apaf-1 act conf2: 19

What do the screens show for `COc1ccc(-c2[nH]nc3oc(=O)cc(C)c23)cc1`?
Apaf-1 act: -135*; Rh110 act interf: 7; Apaf-1 act conf2: 16

What do the screens show for `CN(Cc1ccccc1)S(=O)(=O)c1cn(C)cn1`?
Apaf-1 act: -113*; Rh110 act interf: 7; Apaf-1 act conf2: 14

Results for O=C(N/N=C/c1c(F)cccc1Cl)C1CC1 ?
Apaf-1 act: -142*; Rh110 act interf: -4; Apaf-1 act conf2: 8

How did CCCCCc1cc(=O)oc2c(C(CCN3CCCC(C)C3)c3ccc(OC)cc3)c(OC)cc(OC)c12 (centres undefined) do in these assays?
Apaf-1 act: 66

Results for CCCCCCCCCCCCCCCC[n+]1cccc2ccccc21 ?
Apaf-1 act: 91

How did O=C(Nc1ncn[nH]1)c1c(Cl)ccc(Cl)c1Cl do in these assays?
Apaf-1 act: -47*; Rh110 act interf: -3; Apaf-1 act conf2: 10

How did Cc1ccc(NC(=O)CNCc2ccccc2)cc1Br do in these assays?
Apaf-1 act: -48*; Rh110 act interf: 11; Apaf-1 act conf2: -9

What do the screens show for `O=C(Nc1ccccn1)c1ccc2ccccc2c1O`?
Apaf-1 act: 45
